In the M2OR odorant receptor database:

Assays:
Settings in all cases: stereoisomer not certain
OR51D1 (Homo sapiens) = target: T1, OR51D1 (Homo sapiens) (UniProt Q8NGF3)
T1 sequence (whole entry): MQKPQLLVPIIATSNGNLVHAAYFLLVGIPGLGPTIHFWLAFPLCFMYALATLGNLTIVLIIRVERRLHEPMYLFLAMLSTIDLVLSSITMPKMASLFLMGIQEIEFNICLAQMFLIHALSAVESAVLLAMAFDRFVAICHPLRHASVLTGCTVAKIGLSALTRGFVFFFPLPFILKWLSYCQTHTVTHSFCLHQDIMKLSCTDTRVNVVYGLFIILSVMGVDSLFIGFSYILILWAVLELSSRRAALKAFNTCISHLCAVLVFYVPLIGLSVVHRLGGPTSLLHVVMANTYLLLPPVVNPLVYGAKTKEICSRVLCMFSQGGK
How it was run: (§1)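 Assay methods differ from source to source, frequently being transient luciferase assays in mammalian cell lines. For each receptor–molecule pair, the label responsive (active) applies when the original authors judged the measured signal statistically different from baseline, and non-responsive (inactive) applies otherwise.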

OR51E1 (Homo sapiens) = target: T2, OR51E1 (Homo sapiens) (UniProt Q8TCB6)
T2 sequence (whole entry): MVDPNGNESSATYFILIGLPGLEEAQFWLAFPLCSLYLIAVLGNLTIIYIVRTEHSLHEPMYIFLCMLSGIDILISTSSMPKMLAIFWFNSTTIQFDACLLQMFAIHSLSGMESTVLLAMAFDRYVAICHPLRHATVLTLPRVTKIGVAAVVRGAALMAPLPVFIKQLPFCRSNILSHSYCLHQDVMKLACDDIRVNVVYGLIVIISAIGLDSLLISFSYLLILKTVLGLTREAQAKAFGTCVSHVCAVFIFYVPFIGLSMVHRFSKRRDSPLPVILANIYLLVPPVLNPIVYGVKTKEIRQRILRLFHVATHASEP
How it was run: as §1

OR51E2 (Homo sapiens) = target: T3, OR51E2 (Homo sapiens) (UniProt Q9H255)
T3 sequence (whole entry): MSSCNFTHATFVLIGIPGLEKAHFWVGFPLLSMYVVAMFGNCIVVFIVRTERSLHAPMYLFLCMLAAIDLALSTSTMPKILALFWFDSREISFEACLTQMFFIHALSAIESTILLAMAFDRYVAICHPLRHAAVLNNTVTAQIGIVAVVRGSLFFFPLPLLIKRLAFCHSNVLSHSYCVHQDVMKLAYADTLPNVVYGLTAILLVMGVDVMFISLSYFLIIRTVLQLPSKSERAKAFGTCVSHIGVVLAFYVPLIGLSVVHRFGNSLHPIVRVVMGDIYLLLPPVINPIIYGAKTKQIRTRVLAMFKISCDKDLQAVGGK
How it was run: as §1

OR51F1 (Homo sapiens) = target: T4, OR51F1 (Homo sapiens) (UniProt A6NGY5)
T4 sequence (whole entry): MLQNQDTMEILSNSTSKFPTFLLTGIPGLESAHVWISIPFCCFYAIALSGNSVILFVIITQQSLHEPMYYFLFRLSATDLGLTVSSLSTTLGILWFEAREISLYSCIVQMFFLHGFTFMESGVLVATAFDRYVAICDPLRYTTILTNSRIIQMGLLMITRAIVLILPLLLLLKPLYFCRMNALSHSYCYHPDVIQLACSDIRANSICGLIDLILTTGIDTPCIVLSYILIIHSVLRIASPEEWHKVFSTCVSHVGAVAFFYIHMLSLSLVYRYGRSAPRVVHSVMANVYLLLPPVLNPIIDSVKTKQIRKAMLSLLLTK
How it was run: as §1

OR51F2 (Homo sapiens) = target: T5, OR51F2 (Homo sapiens) (UniProt Q8NH61)
T5 sequence (whole entry): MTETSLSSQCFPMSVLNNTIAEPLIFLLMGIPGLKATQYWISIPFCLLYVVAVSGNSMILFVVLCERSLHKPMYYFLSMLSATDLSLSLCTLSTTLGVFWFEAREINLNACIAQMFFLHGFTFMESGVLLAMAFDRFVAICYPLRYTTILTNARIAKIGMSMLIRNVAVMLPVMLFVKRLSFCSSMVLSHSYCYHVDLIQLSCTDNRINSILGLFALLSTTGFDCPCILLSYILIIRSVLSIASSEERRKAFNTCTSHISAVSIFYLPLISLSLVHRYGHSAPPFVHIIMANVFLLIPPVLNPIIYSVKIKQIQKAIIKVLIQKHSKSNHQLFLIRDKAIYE
How it was run: as §1

OR51G1 (Homo sapiens) = target: T6, OR51G1 (Homo sapiens) (UniProt Q8NGK1)
T6 sequence (whole entry): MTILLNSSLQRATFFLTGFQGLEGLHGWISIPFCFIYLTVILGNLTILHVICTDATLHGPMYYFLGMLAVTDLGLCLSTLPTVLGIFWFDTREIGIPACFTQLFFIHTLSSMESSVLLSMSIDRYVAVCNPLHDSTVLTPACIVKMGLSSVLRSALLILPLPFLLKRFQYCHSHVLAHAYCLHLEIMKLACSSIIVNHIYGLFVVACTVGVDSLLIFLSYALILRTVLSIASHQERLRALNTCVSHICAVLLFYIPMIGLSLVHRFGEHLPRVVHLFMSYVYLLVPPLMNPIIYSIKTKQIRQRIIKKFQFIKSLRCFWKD
How it was run: as §1

OR51G2 (Homo sapiens) = target: T7, OR51G2 (Homo sapiens) (UniProt Q8NGK0)
T7 sequence (whole entry): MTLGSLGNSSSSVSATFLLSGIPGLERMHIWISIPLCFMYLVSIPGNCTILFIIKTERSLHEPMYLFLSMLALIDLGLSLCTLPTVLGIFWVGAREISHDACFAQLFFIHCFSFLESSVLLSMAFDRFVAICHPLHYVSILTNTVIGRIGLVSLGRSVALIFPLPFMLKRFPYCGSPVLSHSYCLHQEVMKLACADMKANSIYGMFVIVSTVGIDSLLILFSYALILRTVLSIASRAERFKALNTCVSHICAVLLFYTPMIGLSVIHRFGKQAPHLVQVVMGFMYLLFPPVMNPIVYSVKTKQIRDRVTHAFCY
How it was run: as §1

OR51I1 (Homo sapiens) = target: T8, OR51I1 (Homo sapiens) (UniProt Q9H343)
T8 sequence (whole entry): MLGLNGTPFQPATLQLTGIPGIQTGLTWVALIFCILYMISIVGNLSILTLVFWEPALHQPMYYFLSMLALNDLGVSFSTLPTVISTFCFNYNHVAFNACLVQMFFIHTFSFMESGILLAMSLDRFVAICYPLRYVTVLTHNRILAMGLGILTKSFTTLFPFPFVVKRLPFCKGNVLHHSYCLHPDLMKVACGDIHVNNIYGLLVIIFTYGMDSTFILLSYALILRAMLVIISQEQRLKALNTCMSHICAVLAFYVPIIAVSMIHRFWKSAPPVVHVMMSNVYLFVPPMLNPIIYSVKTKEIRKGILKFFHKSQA
How it was run: as §1

OR51I2 (Homo sapiens) = target: T9, OR51I2 (Homo sapiens) (UniProt Q9H344)
T9 sequence (whole entry): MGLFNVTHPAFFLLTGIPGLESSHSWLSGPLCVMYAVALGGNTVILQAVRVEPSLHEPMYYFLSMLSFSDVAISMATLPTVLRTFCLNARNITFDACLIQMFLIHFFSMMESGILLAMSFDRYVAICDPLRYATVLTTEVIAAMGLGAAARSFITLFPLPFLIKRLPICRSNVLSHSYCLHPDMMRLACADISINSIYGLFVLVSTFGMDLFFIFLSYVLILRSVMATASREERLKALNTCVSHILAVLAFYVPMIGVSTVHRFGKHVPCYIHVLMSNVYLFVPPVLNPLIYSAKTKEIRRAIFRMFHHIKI
How it was run: as §1

OR51J1 (Homo sapiens) = target: T10, OR51J1 (Homo sapiens) (UniProt Q9H342)
T10 sequence (whole entry): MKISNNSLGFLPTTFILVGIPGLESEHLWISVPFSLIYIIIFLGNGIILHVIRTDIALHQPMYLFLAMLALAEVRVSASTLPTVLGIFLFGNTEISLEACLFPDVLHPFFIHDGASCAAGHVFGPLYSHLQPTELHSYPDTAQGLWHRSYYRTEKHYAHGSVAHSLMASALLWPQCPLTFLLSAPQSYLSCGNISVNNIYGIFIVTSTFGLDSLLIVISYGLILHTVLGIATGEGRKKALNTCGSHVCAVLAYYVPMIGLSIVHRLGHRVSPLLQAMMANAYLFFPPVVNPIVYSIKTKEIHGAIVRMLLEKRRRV
How it was run: as §1

OR51L1 (Homo sapiens) = target: T11, OR51L1 (Homo sapiens) (UniProt Q8NGJ5)
T11 sequence (whole entry): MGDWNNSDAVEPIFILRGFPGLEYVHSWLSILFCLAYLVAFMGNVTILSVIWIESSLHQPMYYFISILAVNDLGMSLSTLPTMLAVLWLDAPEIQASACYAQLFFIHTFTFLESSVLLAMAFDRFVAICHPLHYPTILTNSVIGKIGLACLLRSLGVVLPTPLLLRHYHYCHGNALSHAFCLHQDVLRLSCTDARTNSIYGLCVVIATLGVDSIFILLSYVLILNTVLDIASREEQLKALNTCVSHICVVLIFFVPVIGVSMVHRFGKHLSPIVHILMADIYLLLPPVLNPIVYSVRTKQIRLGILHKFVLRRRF
How it was run: as §1

OR51M1 (Homo sapiens) = target: T12, OR51M1 (Homo sapiens) (UniProt Q9H341)
T12 sequence (whole entry): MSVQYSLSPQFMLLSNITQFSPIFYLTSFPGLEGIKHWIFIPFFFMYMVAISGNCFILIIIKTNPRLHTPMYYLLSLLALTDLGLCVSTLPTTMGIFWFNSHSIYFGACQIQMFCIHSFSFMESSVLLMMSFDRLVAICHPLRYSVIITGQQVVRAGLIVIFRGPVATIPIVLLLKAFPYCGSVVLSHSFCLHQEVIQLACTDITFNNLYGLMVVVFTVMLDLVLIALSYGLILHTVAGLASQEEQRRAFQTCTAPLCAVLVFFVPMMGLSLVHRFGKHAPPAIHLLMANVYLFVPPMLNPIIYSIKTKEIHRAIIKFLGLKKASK
How it was run: as §1

OR51Q1 (Homo sapiens) = target: T13, OR51Q1 (Homo sapiens) (UniProt Q8NH59)
T13 sequence (whole entry): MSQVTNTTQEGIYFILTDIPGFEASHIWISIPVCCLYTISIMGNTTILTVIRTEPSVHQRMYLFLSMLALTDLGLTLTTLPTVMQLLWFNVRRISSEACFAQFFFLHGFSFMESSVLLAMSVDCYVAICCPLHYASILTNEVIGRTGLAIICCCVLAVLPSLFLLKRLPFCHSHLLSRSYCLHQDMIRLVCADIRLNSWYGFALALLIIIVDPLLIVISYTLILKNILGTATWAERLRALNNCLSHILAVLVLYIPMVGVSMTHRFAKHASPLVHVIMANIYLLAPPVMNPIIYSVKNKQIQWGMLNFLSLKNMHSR
How it was run: as §1

OR51S1 (Homo sapiens) = target: T14, OR51S1 (Homo sapiens) (UniProt Q8NGJ8)
T14 sequence (whole entry): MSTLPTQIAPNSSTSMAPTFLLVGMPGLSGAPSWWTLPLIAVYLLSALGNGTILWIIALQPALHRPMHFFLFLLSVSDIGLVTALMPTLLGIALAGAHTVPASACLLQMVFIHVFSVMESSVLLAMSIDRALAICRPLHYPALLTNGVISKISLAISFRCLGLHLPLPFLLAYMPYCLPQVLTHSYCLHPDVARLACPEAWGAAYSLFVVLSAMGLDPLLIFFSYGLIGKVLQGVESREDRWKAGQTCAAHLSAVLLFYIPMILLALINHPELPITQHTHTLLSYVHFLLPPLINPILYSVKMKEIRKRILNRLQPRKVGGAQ
How it was run: as §1

OR51T1 (Homo sapiens) = target: T15, OR51T1 (Homo sapiens) (UniProt Q8NGJ9)
T15 sequence (whole entry): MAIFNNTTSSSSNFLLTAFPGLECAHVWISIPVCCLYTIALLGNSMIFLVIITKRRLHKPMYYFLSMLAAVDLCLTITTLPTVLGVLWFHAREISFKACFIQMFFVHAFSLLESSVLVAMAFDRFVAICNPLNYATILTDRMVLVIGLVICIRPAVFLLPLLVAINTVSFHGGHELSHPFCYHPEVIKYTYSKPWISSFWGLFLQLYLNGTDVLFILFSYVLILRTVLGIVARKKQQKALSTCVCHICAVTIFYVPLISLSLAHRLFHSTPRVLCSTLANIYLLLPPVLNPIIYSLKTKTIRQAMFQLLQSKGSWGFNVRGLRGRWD
How it was run: as §1

OR51V1 (Homo sapiens) = target: T16, OR51V1 (Homo sapiens) (UniProt Q9H2C8)
T16 sequence (whole entry): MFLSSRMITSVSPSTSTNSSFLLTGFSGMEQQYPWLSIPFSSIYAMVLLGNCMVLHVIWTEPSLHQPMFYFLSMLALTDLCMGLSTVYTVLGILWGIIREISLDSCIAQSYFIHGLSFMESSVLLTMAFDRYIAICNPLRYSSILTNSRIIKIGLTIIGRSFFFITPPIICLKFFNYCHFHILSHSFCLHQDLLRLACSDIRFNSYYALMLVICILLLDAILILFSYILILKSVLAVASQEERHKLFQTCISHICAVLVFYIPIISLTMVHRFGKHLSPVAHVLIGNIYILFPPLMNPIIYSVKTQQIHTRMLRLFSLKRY
How it was run: as §1

OR52A1 (Homo sapiens) = target: T17, OR52A1 (Homo sapiens) (UniProt Q9UKL2)
T17 sequence (whole entry): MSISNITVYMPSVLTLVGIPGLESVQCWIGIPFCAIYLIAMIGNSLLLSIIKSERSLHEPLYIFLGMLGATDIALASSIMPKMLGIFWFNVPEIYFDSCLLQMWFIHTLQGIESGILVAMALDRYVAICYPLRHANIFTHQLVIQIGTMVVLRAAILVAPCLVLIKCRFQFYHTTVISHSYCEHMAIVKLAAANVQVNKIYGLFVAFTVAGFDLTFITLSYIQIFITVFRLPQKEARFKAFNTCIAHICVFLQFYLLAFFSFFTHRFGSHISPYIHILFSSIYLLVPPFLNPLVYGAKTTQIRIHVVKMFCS
How it was run: as §1

OR52A4P (Homo sapiens) = target: T18, OR52A4P (Homo sapiens) (UniProt A6NMU1)
T18 sequence (whole entry): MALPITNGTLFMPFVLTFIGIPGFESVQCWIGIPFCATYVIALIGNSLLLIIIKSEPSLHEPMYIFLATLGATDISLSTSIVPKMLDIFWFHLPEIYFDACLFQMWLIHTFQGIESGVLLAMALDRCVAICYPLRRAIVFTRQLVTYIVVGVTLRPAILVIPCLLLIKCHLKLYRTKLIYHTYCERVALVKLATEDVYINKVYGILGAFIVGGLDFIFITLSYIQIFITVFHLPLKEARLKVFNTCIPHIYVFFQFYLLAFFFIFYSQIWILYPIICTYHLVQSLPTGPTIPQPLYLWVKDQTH
How it was run: as §1

Measured: odorant receptor agonist call

CCCCCC1CCCC(=O)O1 (stereo not drawn)
inactive: all assays above

CCCC(=O)C(C)=O
inactive: OR51E1 (Homo sapiens) | OR51E2 (Homo sapiens) | OR51L1 (Homo sapiens)

O=C([O-])c1ccccc1.[H+]
inactive: OR51E1 (Homo sapiens)

O=C([O-])CC(O)(CC(=O)O)C(=O)[O-].[H+].[H+]
inactive: OR51E1 (Homo sapiens)
